# From PMC4445693 (Clinical Pharmacology : Advances and Applications, 2015)
# Where two headings read alike, the source gives them in different places.
# What was measured:
# [1] = Single-dose plasma and skin-tissue pharmacokinetics of daptomycin in rats; format: in vivo, rat
# Method in brief: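 Rats (10 weeks), scalp depilated, sevoflurane-anaesthetised; test compound 10 mg/mL in saline s.c. Blood and 10×15 mm scalp skin sampled 1, 3, 5, 8, 12 h (3/time point); skin homogenised in 9 vol 1% phosphate buffer pH 6.0, extracted 4°C 18 h. Acetonitrile precipitation, mefenamic acid internal standard; C8 HPLC, UV 214 nm. Cmax/Tmax observed; AUC, MRT by trapezoidal rule; mean ± SD.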
# [2] = cited from earlier work; for AUC24 h in plasma: rat
# [3] = cited from earlier work
# [4] = human plasma; cited from earlier work
# [5] = male, Wistar, rat, plasma, sc, 50 mg/kg, SD
compound,measurement,setting,value
CCCCCCCCCC(=O)N[C@@H](Cc1c[nH]c2ccccc12)C(=O)N[C@H](CC(N)=O)C(=O)N[C@@H](CC(=O)O)C(=O)N[C@@H]1C(=O)NCC(=O)N[C@@H](CCCN)C(=O)N[C@@H](CC(=O)O)C(=O)N[C@H](C)C(=O)N[C@@H](CC(=O)O)C(=O)NCC(=O)N[C@H](CO)C(=O)N[C@@H]([C@H](C)CC(=O)O)C(=O)N[C@@H](CC(=O)c2ccccc2N)C(=O)O[C@@H]1C [daptomycin],Tmax skin tissue,"[1]; male Wistar rats, single subcutaneous 50 mg/kg, skin tissue",3.0 h
same,Tmax,"[1]; male, Wistar, rat, plasma, sc, 50 mg/kg",3 h
same,AUC(0-inf),[1]; [5],812 ± 31.9 µg·h/mL
same,Cmax,[1]; [5],176 ± 6.3 µg/mL
same,MRT,[1]; [5],2.28 ± 0.33 h
same,half-life,[1]; [5],94.8 ± 13.8 min
same,t½,"[2]; rat plasma, previous studies",1.6 to 2.9 h
same,AUC24 h in plasma,[2]; intraperitoneal dose of 30 mg/kg/day,558 µg·h/mL
same,AUC24 h in plasma,[2]; subcutaneous dose of 40 mg/kg/day,605 µg·h/mL
same,Protein binding in rat serum,[3],89.3%
same,Plasma protein binding in humans,[4],92%
